Source: PubChem BioAssay
ALR inh: inhibitors of human ALR sulfhydryl oxidase, primary screen, biochemical, H2O2 detection, HRP-luminol luminescence, single point; FAD-linked sulfhydryl oxidase ALR (Homo sapiens), P55789; purified ALR, DTT oxidation; inhibition, % (no concentration beside the values); 290,000 compounds, 3.8% hits; AID 485317, 2010;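 active = mean replicate inhibition above about 79%, with every replicate also reaching it, limit read from the data; inconclusive = only one of the two criteria met; inactive = mean below limit and not every replicate reaching it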
NALP1 inh: NALP1 inflammasome inhibitors in reconstituted yeast, colorimetric, S. cerevisiae, triplicate retest; inhibition, % at 10 µM; 280,000 compounds, 0.61% hits; AID 2071, 2009; S. cerevisiae NALP1/ASC/caspase-1 growth, X-gal OD620, 72 h; in the data active = inhibition mostly above about 24%, no sharp cut-off; inactive = mostly below about 32%
DSG3 Ab inh: inhibitors of pemphigus antibody binding to DSG3, primary screen, biochemical, bead-based, flow cytometry, scFv-GFP; AID 588358, 2011; binding (percent of control), % at 10 µM; 310,000 compounds, 0.48% hits; Desmoglein-3 (Homo sapiens), P32926; DSG3-coupled beads, scFv-anti-DSG3-GFP binding; active compounds read low;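 active = binding more than 3 SD below its plate's average and above zero; inconclusive = below that plate limit but binding exactly zero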;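 note: hits lower antibody fragment binding to DSG3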
Target sequence (P32926 whole entry, looked up, the tested form may be a part): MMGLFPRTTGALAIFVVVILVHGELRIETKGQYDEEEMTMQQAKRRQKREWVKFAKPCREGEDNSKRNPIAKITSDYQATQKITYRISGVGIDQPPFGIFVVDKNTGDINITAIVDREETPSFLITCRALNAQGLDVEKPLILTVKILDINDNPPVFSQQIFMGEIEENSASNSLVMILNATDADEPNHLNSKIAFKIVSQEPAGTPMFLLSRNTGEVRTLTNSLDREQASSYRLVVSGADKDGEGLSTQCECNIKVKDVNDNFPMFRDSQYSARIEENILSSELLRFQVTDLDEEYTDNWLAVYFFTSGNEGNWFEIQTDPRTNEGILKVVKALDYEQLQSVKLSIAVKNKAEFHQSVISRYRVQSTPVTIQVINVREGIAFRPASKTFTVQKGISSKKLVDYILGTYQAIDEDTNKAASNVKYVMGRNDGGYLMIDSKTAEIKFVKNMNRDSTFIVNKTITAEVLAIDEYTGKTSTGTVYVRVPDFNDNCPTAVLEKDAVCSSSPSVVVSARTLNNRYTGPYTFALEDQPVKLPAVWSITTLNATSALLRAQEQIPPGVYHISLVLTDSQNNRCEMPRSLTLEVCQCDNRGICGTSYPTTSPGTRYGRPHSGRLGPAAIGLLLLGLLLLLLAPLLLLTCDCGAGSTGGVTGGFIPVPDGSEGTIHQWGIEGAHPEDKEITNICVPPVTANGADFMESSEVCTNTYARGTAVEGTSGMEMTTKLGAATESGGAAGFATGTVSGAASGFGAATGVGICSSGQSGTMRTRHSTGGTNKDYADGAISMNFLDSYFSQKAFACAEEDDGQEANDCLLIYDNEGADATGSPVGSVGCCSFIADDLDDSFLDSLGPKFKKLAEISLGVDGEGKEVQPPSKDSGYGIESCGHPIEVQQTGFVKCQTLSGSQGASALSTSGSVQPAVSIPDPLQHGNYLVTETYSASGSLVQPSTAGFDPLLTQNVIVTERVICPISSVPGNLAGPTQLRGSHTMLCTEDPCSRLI
Arr AP2 block: inhibitors of beta-arrestin/AP2 binding, primary screen, biochemical, GPCR trafficking, flow cytometry; inhibition, % at 10 µM; AID 504490, 2011; FITC-arrestin peptide / GST-AP2 beads; AP2 beta2 appendage carries R879A mutation; 340,000 compounds, 0.31% hits;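 active = inhibition above a set limit, near 3 SD of compounds lacking own fluorescence, cut at about 54% in these data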
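System: GST-AP2 R879A glutathione beads. Medium: PBS with 0.05% Tween 20 and 0.1% BSA. Also added: FITC-arrestin peptide, 50 nM. Incubation: 12 min plus 1 h, RT. Measured by: high-throughput flow cytometry of beads, ex 488, em 535 nm. Evaluation: percent drop in bead-associated FITC signal.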
NLRP3 yeast inh: NALP3 inflammasome inhibitors in reconstituted yeast, primary screen, luminescence, uHTS. inhibition, % at 10 µM. Yeast reconstituted NLRP3/ASC/caspase-1, beta-gal luminescence, 24 h. 330,000 compounds, 0.39% hits;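 active = inhibition of 50% or more; inactive = inhibition below 50%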
PolyA inh: polyadenylation inhibitors in yeast reporter cells, primary screen, luminescence, S. cerevisiae; activity score, % at 12 µM; S. cerevisiae SKY197-pL101 polyadenylation reporter, beta-gal luminescence; efflux-impaired pdr1/pdr3 knockout yeast; score 100 = 6 SD above DMSO; AID 1875, 2009; 300,000 compounds, 0.02% hits;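 active = lowest replicate activity score at least 50, where 100 means six control SD above control mean; inconclusive = lowest score under 50 but half or more replicates reach 50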;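 note: yeast exposed to compound for 9 h at 30 °C; higher score means more reporter readthrough which indicates perturbed polyadenylation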
Of the large screens only hits and unclear results are named; the others gave an inactive call. An excerpt weighted towards active compounds, which were near 4.6% of everything screened.

COc1ccccc1N1CCN(C(=O)[C@@H]2CCCN2C2=NS(=O)(=O)c3ccccc32)CC1	none (no result: ALR inh, NALP1 inh, Arr AP2 block, NLRP3 yeast inh, PolyA inh)
COCc1cc(C)nc(OCC(=O)N/N=C/c2ccc(OC)c(O)c2)c1C#N	ALR inh 99 (no result: PolyA inh)
CC(C)CC(Nc1ncnc2scc(-c3ccccc3)c12)C(=O)O (configuration not stated)	PolyA inh 60
CN1C(=O)CCS(=O)(=O)C1c1ccc(Cl)c(Cl)c1 (configuration not stated)	none (no result: ALR inh, NALP1 inh, Arr AP2 block, NLRP3 yeast inh, PolyA inh)
COc1cc(C=C2C(=O)c3ccccc3C2=O)cc(OC)c1	none (no result: ALR inh, NALP1 inh, DSG3 Ab inh)
O=C(Cc1ccccc1F)Nc1ccc(S(=O)(=O)N2CCCC2)cc1	none (no result: NALP1 inh, PolyA inh)
Fc1ccc2nc(C3CCCCN3Cc3nc(CC4CC4)no3)[nH]c2c1 (configuration not stated)	DSG3 Ab inh 2.2
Cc1cccc(Cc2ncc(C(F)(F)F)cc2Cl)c1	none
O=C(NCC(c1cccnc1)N1CCOCC1)c1ccco1 (configuration not stated)	none
CCSc1nnc(NC(=O)c2cccc(S(=O)(=O)N(C)c3ccc(C)cc3)c2)s1	ALR inh 97.5
O=C(COC(=O)Cc1ccc(Cl)c(Cl)c1)NCCc1ccccc1	none (no result: ALR inh, NALP1 inh, Arr AP2 block, NLRP3 yeast inh, PolyA inh)
CCOc1cc(CNCCO)cc(Br)c1OCc1ccccc1Cl	NALP1 inh 32
O=C(c1ccco1)N(Cc1ccc(Cl)cc1)C1CCS(=O)(=O)C1 (configuration not stated)	none
COc1ccc(N2CCN(C(CNC(=O)c3ccco3)c3ccco3)CC2)cc1 (configuration not stated)	ALR inh 91 (no result: NALP1 inh)
COc1ccccc1-c1cc(C(F)(F)F)nc(S(=O)(=O)CCCC(=O)NC(C)C)n1	none
CC(C)(C)OC(=O)CN1C(=O)S/C(=C\c2ccc(-c3cccc(C(=O)O)c3)o2)C1=O	ALR inh 97 (no result: DSG3 Ab inh, Arr AP2 block)
COc1ccccc1N1CC(C(=O)Nc2ccc(N3CCOCC3)cc2)CC1=O (configuration not stated)	none (no result: ALR inh, NALP1 inh, DSG3 Ab inh, PolyA inh)
COCCNC(=O)CS(=O)Cc1nc(-c2ccccc2C)oc1C (configuration not stated)	ALR inh 98
CCOC(=O)C(NS(=O)(=O)c1ccccc1)(C(F)(F)F)P(=O)(OCC(C)C)OCC(C)C (configuration not stated)	NALP1 inh 34.4
CC(C)CC(=O)Nc1nnc(S(=O)(=O)N(C)Cc2ccco2)s1	none
Cc1ccc(NCc2nnc3n2CCCCC3)c(C)c1	ALR inh 99
Cc1[nH]nc(N=Cc2c(O)n(C)c(=O)n(C)c2=O)c1-c1ccccc1	none (no result: DSG3 Ab inh, Arr AP2 block)
CCC(=O)Nc1cccc2cccnc12	none
CC(C)Cn1c(N)c(C(=O)COC(=O)CCNS(=O)(=O)c2ccccc2)c(=O)n(C)c1=O	none (no result: NALP1 inh)
C=CCn1c(SCC(=O)c2cccs2)nnc1-c1cccc(OC)c1	ALR inh 93
CC(CC(=O)NC1CCCCC1)S(=O)(=O)c1ccc2c(c1)NC(=O)CO2 (configuration not stated)	none
Cc1ccc(-c2cc(N)n(-c3ccc(C)cc3)n2)cc1	none (no result: DSG3 Ab inh)
Cc1ccccc1NC(=O)Cc1nc(COC(=O)c2cccc([N+](=O)[O-])c2)cs1	DSG3 Ab inh 78
Cc1cc(C)c(S(=O)(=O)NCc2ccc3c(c2)OCO3)cc1C	none
CCOCCCNC(=O)C1CC(=O)N(CCc2ccc(C)cc2)C1 (configuration not stated)	NALP1 inh 37.5
O=C1C2C3CCC(C3)C2C(=O)N1CNc1ccccc1 (configuration not stated)	none
O=S(=O)(c1ccc(Cl)cc1)N1CCN(c2ccccn2)CC1	none
COc1ccc(NC(=O)c2ccc3c(c2)S(=O)(=O)c2ccccc2C3=O)cc1	DSG3 Ab inh 83 (no result: NALP1 inh)
Cc1ccc([C@H]2C[C@@H](n3cc(C4CC4)nn3)[C@H](O)CN2C(=O)C2CCCCC2)cc1	none (no result: ALR inh, NALP1 inh, Arr AP2 block, NLRP3 yeast inh, PolyA inh)
COc1ccc2cnn(-c3ccc(OC(F)(F)Cl)cc3)c(=O)c2c1OC	none
Cc1nc2ccc(NC(=O)c3cc([N+](=O)[O-])cc([N+](=O)[O-])c3Cl)cc2s1	NALP1 inh 58 (no result: NLRP3 yeast inh, PolyA inh)
COc1ccc(NC(=O)CSc2c3c(nc4ccccc24)CCCC3)c(OC)c1	ALR inh 100
Cc1cccc(NC(=O)Cn2cc(C(=O)C3CC3)c3ccccc32)c1C	DSG3 Ab inh -14.4
Cc1ccc(C(=O)N2CCNC(=O)C2CC(=O)Nc2ccccc2)cc1 (configuration not stated)	none
COc1ccc(-c2nc(CS(=O)CC(=O)NCc3ccc(Cl)cc3)c(C)o2)cc1OC (configuration not stated)	ALR inh 98.6
CC(=O)OCCCNc1cc(SCc2ccco2)c2nonc2c1[N+](=O)[O-]	ALR inh 90 (no result: DSG3 Ab inh)
Cc1cc(C(=O)O)ccc1-c1ccc(/C=C2\SC(=O)N(CC(=O)Nc3ccc4c(c3)OCO4)C2=O)o1	none (no result: DSG3 Ab inh, PolyA inh)
Cc1ccc(S(=O)(=O)N2CCOCC2)cc1NC(=O)COc1ccccc1Cc1ccccc1	none (no result: ALR inh, NALP1 inh, PolyA inh)
Cc1ccccc1OCC(=O)NCCc1nc2ccccc2[nH]1	ALR inh 99
CN(C)S(=O)(=O)NC(=O)C1=C(N2CCCC2)COC1=O	none (no result: NALP1 inh, PolyA inh)
Cc1csc(NC(=O)CSc2sc3c(O)cc(=O)[nH]c3c2C#N)n1	ALR inh 99
Cc1ccc(NC(=S)NNC(=S)Nc2ccc(C)cc2)cc1	none (no result: ALR inh, NALP1 inh, NLRP3 yeast inh, PolyA inh)
COc1ccc(C(=O)NNC2=Nc3cccc4cccc2c34)cc1	none
C=CCc1cc(/C=C2/NC(=O)N(CC(=O)OC)C2=O)cc(OC)c1O	ALR inh 98
O=C(NCc1cccnc1)C(=O)NCC(c1ccco1)N1CCN(c2ccc(F)cc2)CC1 (configuration not stated)	ALR inh 86
O=C1c2ccccc2S(=O)N1c1cccc(F)c1 (configuration not stated)	none (no result: ALR inh, NALP1 inh, Arr AP2 block, NLRP3 yeast inh, PolyA inh)
Cc1nc(N(C)C2CCCCC2)c2nnn(Cc3ccc(F)cc3)c2n1	none (no result: ALR inh, NALP1 inh, Arr AP2 block, NLRP3 yeast inh, PolyA inh)
Cc1ccc(S(=O)(=O)Nc2c(C)cc(C)nc2Cl)cc1	none
CC(C)N(C(=O)[C@H]1CC(CC(=O)NCc2cccc(C(F)(F)F)c2)C(=O)N2CCc3c([nH]c4ccccc34)[C@]12C)C(C)C (some centres not stated)	none (no result: ALR inh, NALP1 inh, PolyA inh)
CN/N=C/c1ccc(C#N)cc1	ALR inh 98.7
O=C(NC1CCN(Cc2ccccc2)CC1)c1ccccc1Cl	none
O=C(NCC1CCCO1)C(=O)NCC(c1ccco1)N1CCN(c2ccccc2)CC1 (configuration not stated)	ALR inh 98
NC(=O)c1ccc(SCC(=O)OCC(=O)N2CCN(C(=O)c3ccco3)CC2)c([N+](=O)[O-])c1	DSG3 Ab inh inconclusive (no result: NALP1 inh)
O=C(c1ccccc1)c1ccc2cc(O)ccc2c1	ALR inh 99
CS(=O)(=O)c1ccc(Cl)c(NC(=O)c2ccc(-n3cncn3)c([N+](=O)[O-])c2)c1	none (no result: ALR inh, NALP1 inh, Arr AP2 block, NLRP3 yeast inh, PolyA inh)
O=C1CSC(c2ccccn2)N1c1ccccc1 (configuration not stated)	ALR inh 99
COc1ccc(N(C)S(=O)(=O)c2cccc(C(=O)NC3CCC(C)CC3)c2)cc1 (configuration not stated)	none
CC(NCc1ccc(F)cc1)C(=O)NC1CCCCC1 (configuration not stated)	NALP1 inh 44
Cc1cc(C)nc(Nc2n[nH]c(-c3ccc(N)cc3)n2)n1	ALR inh 99
C=CCn1c(SCC(=O)c2ccc(O)c(O)c2)nnc1-c1ccc(OC)cc1	ALR inh 91 (no result: NALP1 inh, PolyA inh)
